{"data": "Results from different studies"}
{"SMILES": "O=C(COc1ccc(Cl)cc1)NC12CC(c3nnc([C@H]4C[C@@H](OC(F)(F)F)C4)o3)(C1)C2", "host": "human", "medium": "plasma", "route": "oral", "dose": "200 mg", "notes": "multiple doses, once daily, steady state, healthy volunteers", "endpoint": "Cmax", "value": "16.2 µM"}
{"SMILES": "COc1ccc(-c2c(Nc3ccccn3)[nH]c3c(C4=CCCCC4)c(-c4ccccc4)nn3c2=O)cc1", "host": "human", "medium": "plasma", "route": "oral", "dose": "400 mg once daily", "notes": "multiple doses, patients", "endpoint": "Cmax", "value": "3200 ng/mL"}
{"SMILES": "COCC(=O)N1CCC[C@H](C(=O)NCc2nc(-c3ccc(C#N)cc3)cs2)C1", "medium": "Caco-2", "endpoint": "efflux ratio", "value": 2.2}
{"SMILES": "COc1ccc2c(c1)CN(C(=O)CCN1CCC(Cc3ccccc3)CC1)CC[S@@+]2[O-]", "host": "male human", "medium": "plasma", "route": "intravenous", "dose": "0.15 mg/kg", "notes": "healthy volunteers", "endpoint": "Cmax", "value": "349 ng/mL"}
{"SMILES": "CC(C)n1c(C2CCNCC2)nc2c([N+](=O)[O-])c(Br)c(Br)cc21", "host": "human", "medium": "plasma", "route": "oral", "dose": "75 mg", "notes": "patients", "endpoint": "Cmax", "value": "60.5 ng/mL"}
{"SMILES": "CCOCC(=O)N1CCC[C@H](C(=O)NCc2nc(-c3ccc(C)nc3)cs2)C1", "medium": "Caco-2", "endpoint": "efflux ratio", "value": 3.8}
{"SMILES": "Cc1cc(-c2nccc3c2ccn3CC(=O)Nc2ccc(-c3cnccn3)cn2)ccn1", "host": "human", "medium": "plasma", "route": "oral", "dose": "40 mg", "notes": "single dose", "endpoint": "Cmax", "value": "0.345 µM"}
{"SMILES": "CN(C)C(=O)c1cc2cnc(Nc3ccc(-c4ccc5c(=O)cc(N6CCOCC6)oc5c4)cc3)nc2n1C1CCCC1.Cl", "host": "BALB/c mouse", "medium": "plasma", "route": "oral", "dose": "20 mg/kg", "endpoint": "Tmax", "value": "54 min"}
